Common to all, as to type: functional, organism-based
In test [1] the test system is Candida albicans. Kind of test: Antifungal activity against Candida albicans CA8621 by spectrophotometry. A digest of the protocol:
(§1)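 Clinical C. albicans blastoconidia came from 1- to 2-day Sabouraud cultures, with a final inoculum of 5 × 10^2 to 2.5 × 10^3 CFU/ml in RPMI 1640 buffered to pH 7 with 0.165 M MOPS. Incubation was 37°C for 24 h. A405 was corrected against a conidium-free plate and expressed as % of drug-free control, and an Emax model was fitted for EC50. Three replicates.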

Test [2] has as its system Aspergillus fumigatus. The test can be described thus: Antifungal activity against Aspergillus fumigatus AF4215 spectrophotometry. The method, boiled down: (§2)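 Clinical A. fumigatus conidia were harvested from 5- to 7-day Sabouraud cultures, with a final inoculum of 0.4 × 10^4 to 5 × 10^4 CFU/ml in RPMI 1640 (0.165 M MOPS, pH 7). Incubation was 37°C for 24 h. Growth at 405 nm, background-subtracted, was expressed as % of drug-free control, and an Emax model was fitted to give EC50. Three replicates.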

In test [3] the test system is Candida albicans. The test can be described thus: Antifungal activity against Candida albicans CA362 by spectrophotometry. The method, boiled down:
as §1

In test [4] the test system is Aspergillus fumigatus. Kind of test: Antifungal activity against Aspergillus fumigatus AF2025 spectrophotometry. A digest of the protocol: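 Conidia from 5–7-day Sabouraud agar cultures were adjusted to 80–82% transmittance at 530 nm, giving a final 0.4 × 10^4 to 5 × 10^4 CFU/ml in RPMI 1640 buffered at pH 7 with 0.165 M MOPS. They were tested in a checkerboard alone or with ciprofloxacin for 24 h at 37°C. A405 was converted to % of drug-free growth after background subtraction, an Emax model was fitted, and each test was run in triplicate.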

Test [5] concerns Candida albicans. Kind of test: Antifungal activity against Candida albicans CA5685 by spectrophotometry. The method, boiled down: as §1
The test system of test [6] is Aspergillus fumigatus. Kind of test: Antifungal activity against Aspergillus fumigatus AF2350 by spectrophotometry. The method, boiled down: as §2

Three molecules from ChEMBL document CHEMBL1255332, “Isobolographic analysis of pharmacodynamic interactions between antifungal agents and ciprofloxacin against Candida albicans and Aspergillus fumigatus” (Antimicrob Agents Chemother, 2008) can be followed below.

In brackets after ≈: the same amount, converted by molar mass.

One may read the EC50 as the concentration at which the effect is half-maximal. Higher therefore signals a less potent agent. One may read the MIC as the least concentration at which growth counts as inhibited.

With `OC(Cn1cncn1)(Cn1cncn1)c1ccc(F)cc1F` [FLUCONAZOLE], in test [1], the midpoint of the response, the EC50, lay at 0.09 µg/mL (≈ 0.294 µM) and the MIC amounted to 0.125 µg/mL (≈ 0.408 µM). Besides, in test [2], a half-maximal effect (EC50) was put at 0.18 µg/mL (≈ 0.588 µM) and the MIC is 0.5 µg/mL (≈ 1.63 µM).
Consider `C[C@@H]1[C@H](O)[C@@H](C)/C=C/C=C/C=C/C=C/C=C/C=C/C=C/[C@H](O[C@@H]2O[C@H](C)[C@@H](O)[C@H](N)[C@@H]2O)C[C@@H]2O[C@](O)(C[C@@H](O)C[C@@H](O)[C@H](O)CC[C@@H](O)C[C@@H](O)CC(=O)O[C@H]1C)C[C@H](O)[C@H]2C(=O)O` [AMPHOTERICIN B], for which, in test [3], it took 0.25 µg/mL (≈ 0.271 µM) to reach a half-maximal effect (EC50) and the MIC amounted to 0.125 µg/mL (≈ 0.135 µM). In test [4], this molecule showed an EC50 of 0.5 µg/mL (≈ 0.541 µM) and an MIC of 0.5 µg/mL (≈ 0.541 µM).
Consider `CC[C@H](C)C[C@H](C)CCCCCCCCC(=O)N[C@H]1C[C@@H](O)[C@@H](NCCN)NC(=O)[C@@H]2[C@@H](O)CCN2C(=O)[C@H]([C@H](O)CCN)NC(=O)[C@H]([C@H](O)[C@@H](O)c2ccc(O)cc2)NC(=O)[C@@H]2C[C@@H](O)CN2C(=O)[C@H]([C@@H](C)O)NC1=O` [CASPOFUNGIN], for which the EC50 in test [5] was determined as 0.59 µg/mL (≈ 0.54 µM); in test [6], 28.8 µg/mL (≈ 26.3 µM). Also, the MIC is 1 µg/mL (≈ 0.915 µM) in test [5] and 128 µg/mL (≈ 117 µM) in test [6].
